pIC50: −log10 of the molar value.
Assays:
Format in all cases: functional, tissue-based
Histamine H1 receptor [1] = biological target: T1, Histamine H1 receptor (Cavia porcellus, UniProt P31389); experiment: (§1) In vitro for histamine H1 receptor antagonist activity against histamine-induced contractions on isolated guinea pig ileum; conditions: read-out: pA2 (converted)
Histamine H1 receptor [2] = biological target: T1, Histamine H1 receptor; experiment: as §1
Procedure, shortened: (§2)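 Isolated ileum from guinea pigs of either sex (~250 g), tested with racemates. Percent inhibition is taken against the submaximal contraction to 0.5 μM histamine without drug, with six observations per drug concentration. IC50 is the concentration giving 50% inhibition. pA2 = −log KB by Schild, where KB = B/(x−1) and x is the histamine half-maximal concentration ratio with/without antagonist.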

Histamine H1 receptor [3] = biological target: T1, Histamine H1 receptor; experiment: Compound was tested in vitro for histamine H1-antagonist activity against histamine-induced contractions on isolated guinea pig ileum; procedure, shortened: as §2

T1 sequence (P31389 whole entry): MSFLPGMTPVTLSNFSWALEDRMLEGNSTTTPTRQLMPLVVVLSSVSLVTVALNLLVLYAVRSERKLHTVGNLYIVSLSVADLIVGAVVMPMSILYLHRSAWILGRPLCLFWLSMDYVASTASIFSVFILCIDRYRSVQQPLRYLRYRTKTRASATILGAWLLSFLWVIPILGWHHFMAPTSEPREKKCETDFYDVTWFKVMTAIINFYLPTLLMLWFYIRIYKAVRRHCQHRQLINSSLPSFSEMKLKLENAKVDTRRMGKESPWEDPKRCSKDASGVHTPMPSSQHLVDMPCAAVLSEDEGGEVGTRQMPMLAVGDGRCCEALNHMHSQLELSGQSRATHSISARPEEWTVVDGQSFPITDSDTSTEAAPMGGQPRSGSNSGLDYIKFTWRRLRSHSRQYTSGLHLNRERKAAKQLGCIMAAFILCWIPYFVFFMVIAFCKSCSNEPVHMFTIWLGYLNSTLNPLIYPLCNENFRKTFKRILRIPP

CN(C)CCCN1C(=O)CSC1c1ccc(Cl)cc1 (configuration not stated)
Kb (Histamine H1 receptor [1]): 2510 nM | pIC50 (Histamine H1 receptor [2]): 4.68

COc1ccc(C2SCC(=O)N2CCCN(C)C)cc1 (configuration not stated)
Kb (Histamine H1 receptor [1]): 10000 nM | pIC50 (Histamine H1 receptor [2]): < 4.00

CN(C)CCCN1C(=O)CSC1c1ccncc1 (configuration not stated)
pIC50 (Histamine H1 receptor [3]): < 4.00

CN(C)CCCN1C(=O)CSC1c1cccc(Br)c1 (configuration not stated)
Kb (Histamine H1 receptor [1]): 398 nM | pIC50 (Histamine H1 receptor [2]): 4.22

CN(C)CCCN1C(=O)CSC1c1cccc(F)c1 (configuration not stated)
Kb (Histamine H1 receptor [1]): 398 nM | pIC50 (Histamine H1 receptor [2]): 5.51

CC(C)c1ccc(C2SCC(=O)N2CCCN(C)C)cc1 (configuration not stated)
Kb (Histamine H1 receptor [1]): 2 nM | pIC50 (Histamine H1 receptor [2]): 6.00

CN(C)CCCN1C(=O)CSC1c1ccc(N)cc1 (configuration not stated)
Kb (Histamine H1 receptor [1]): 1000 nM | pIC50 (Histamine H1 receptor [2]): 4.40

CN(C)CCCN1C(=O)CSC1c1ccccc1 (configuration not stated)
Kb (Histamine H1 receptor [1]): 39.8 nM | pIC50 (Histamine H1 receptor [2]): 4.70

CN(C)CCCN1C(=O)CSC1c1ccc(Br)cc1 (configuration not stated)
Kb (Histamine H1 receptor [1]): 39.8 nM | pIC50 (Histamine H1 receptor [2]): 5.64

Cc1ccc(C2SCC(=O)N2CCCN(C)C)cc1 (configuration not stated)
Kb (Histamine H1 receptor [1]): 5.01 nM | pIC50 (Histamine H1 receptor [2]): 5.92

CN(C)CCCN1C(=O)CSC1c1ccc(F)cc1 (configuration not stated)
Kb (Histamine H1 receptor [1]): 79.4 nM | pIC50 (Histamine H1 receptor [2]): 4.62

CN(C)CCCN1C(=O)CSC1c1cccc([N+](=O)[O-])c1 (configuration not stated)
Kb (Histamine H1 receptor [1]): 3980 nM | pIC50 (Histamine H1 receptor [2]): < 4.00

COc1cccc(C2SCC(=O)N2CCCN(C)C)c1 (configuration not stated)
Kb (Histamine H1 receptor [1]): 398 nM | pIC50 (Histamine H1 receptor [2]): 4.60

Cc1cccc(C2SCC(=O)N2CCCN(C)C)c1 (configuration not stated)
Kb (Histamine H1 receptor [1]): 20 nM | pIC50 (Histamine H1 receptor [2]): 5.30

CN(C)CCCN1C(=O)CSC1c1ccc([N+](=O)[O-])cc1 (configuration not stated)
Kb (Histamine H1 receptor [1]): 6310 nM | pIC50 (Histamine H1 receptor [2]): < 4.00

CN(C)CCN1C(=O)CSC1c1ccccc1 (configuration not stated)
pIC50 (Histamine H1 receptor [2]): < 4.00

CN(C)CCCN1C(=O)CSC1c1cccc(Cl)c1 (configuration not stated)
Kb (Histamine H1 receptor [1]): 631 nM | pIC50 (Histamine H1 receptor [2]): 5.66

— ChEMBL document CHEMBL1125507, “Synthesis and antihistaminic activity of some thiazolidin-4-ones” (J Med Chem, 1992)
